# Measured values from ChEMBL document CHEMBL1773065, “Impact of the nature of the substituent at the 3-position of 4H-1,2,4-benzothiadiazine 1,1-dioxides on their opening activity toward ATP-sensitive potassium channels” (J Med Chem, 2011).
# Active and inactive are the calls of the source. The rule behind the calls is not given here.
# Columns and labels:
# [1] = Inhibition of glucose induced insulin secretion from rat Pancreatic islet assessed as percentage of residual insulin release at 10 uM; assay type: functional
# Summary of the method: (§1)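 Isolated rat pancreatic islets incubated with 16.7 mM glucose and drug at 0.1–50 μM. Result is insulin release as a percentage of residual release, mean ± SEM (n).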
# [2] = Inhibition of glucose induced insulin secretion from rat Pancreatic islet assessed as percentage of residual insulin release at 50 uM; assay type: functional; summary of the method: as §1
# [3] = Myorelaxant effect in Wistar rat uterus smooth muscle assessed as inhibition of contractions induced by continuous superfusion of oxytocin in absence ATP-sensitive potassium channel blocker glibenclamide; assay type: functional
# Summary of the method: (§2)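 Rat uterus continuously superfused with 50 mU/L oxytocin. Mean of three contraction AUCs set as 100%, then drug added at increasing concentrations, with no glibenclamide or with 1 or 10 μM glibenclamide present continuously. EC50 is the concentration giving 50% residual contraction, mean ± SEM (n).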
# [4] = Myorelaxant effect in Wistar rat uterus smooth muscle assessed as inhibition of contractions induced by bolus of oxytocin injected in superfusion system at 50 uM; assay type: functional; parameters: scale not given: the % may be the effect or the level left
# Summary of the method: (§3)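 Uteri from fed Wistar rats (150–200 g) given diethylstilboestrol dipropionate i.m. the day before. Tissue superfused; after 30 min stabilization, 20 mU oxytocin boluses given every 10 min until contractions (AUC) were constant. Three or more boluses per drug concentration (10, 50, 100 μM). Mean AUC expressed as percentage of the drug-free response.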
# [5] = Myorelaxant effect in Wistar rat uterus smooth muscle assessed as inhibition of contractions induced by bolus of oxytocin injected in superfusion system at 100 uM; assay type: functional; parameters: scale not given: the % may be the effect or the level left; summary of the method: as §3
# [6] = Inhibition of glucose induced insulin secretion from rat Pancreatic islet assessed as percentage of residual insulin release; assay type: functional; summary of the method: as §1
# [7] = Myorelaxant effect in Wistar rat uterus smooth muscle assessed as inhibition of contractions induced by bolus of oxytocin injected in superfusion system at 10 uM; assay type: functional; parameters: scale not given: the % may be the effect or the level left; summary of the method: as §3
# [8] = Myorelaxant effect in KCl-induced precontracted rat aorta ring VSMC; assay type: functional, tissue-based
# Summary of the method: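 Rat aortic rings precontracted with 30 mM KCl. EC50 is the drug concentration giving 50% relaxation, mean ± SEM (n).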
# [9] = species on record: Rattus norvegicus; assay: Activation of ATP-sensitive potassium channel in rat pancreatic islets assessed as decrease in insulinotropic glucose concentration-mediated cytosolic calcium level by fluorimetry
# [10] = species on record: Rattus norvegicus; assay: Activation of ATP-sensitive potassium channel in glucose and extracellular calcium evoked rat pancreatic islets assessed as increased 86Rb outflow at 10 uM by radioisotopic and fluorimetric method in presence of 10 uM ATP-sensitive potassium channel blocker glibenclamide
# Summary of the method: (§4)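 Prelabeled, perifused rat pancreatic islets in 5.6 mM glucose with extracellular Ca2+. Drug given at 10 or 50 μM with 10 μM glibenclamide present continuously in the medium. Read-out is 86Rb outflow rate. Six individual experiments.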
# [11] = species on record: Rattus norvegicus; assay: Activation of ATP-sensitive potassium channel in glucose and extracellular calcium evoked rat pancreatic islets assessed as increase in 86Rb outflow measured per min at 50 uM
# Summary of the method: (§5)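 Prelabeled rat pancreatic islets, perifused throughout with 5.6 mM glucose and extracellular Ca2+. Drug added at 10 or 50 μM, then withdrawn. Read-out is the increase in 86Rb outflow rate, in %/min. Six individual experiments.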
# [12] = species on record: Rattus norvegicus; assay: Activation of ATP-sensitive potassium channel in glucose and extracellular calcium evoked rat pancreatic islets assessed as increase in 86Rb outflow measured per min; summary of the method: as §5
# [13] = species on record: Rattus norvegicus; assay: Activation of ATP-sensitive potassium channel in glucose and extracellular calcium evoked rat pancreatic islets assessed as decrease in insulin output at 50 uM; settings: TDE = time-dependent effect
# [14] = species on record: Rattus norvegicus; assay: Activation of ATP-sensitive potassium channel in glucose and extracellular calcium evoked rat pancreatic islets assessed as increased 86Rb outflow at 50 uM by radioisotopic and fluorimetric method in presence of 10 uM ATP-sensitive potassium channel blocker glibenclamide; summary of the method: as §4
# [15] = species on record: Rattus norvegicus; assay: Activation of ATP-sensitive potassium channel in extracellular calcium deprived and glucose evoked rat pancreatic islets assessed as reduction in 45Calcium outflow at 50 uM
# [16] = species on record: Rattus norvegicus; assay: Activation of ATP-sensitive potassium channel in glucose and extracellular calcium evoked rat pancreatic islets assessed as reduction in 45Calcium outflow at 50 uM
# [17] = species on record: Rattus norvegicus; assay: Activation of ATP-sensitive potassium channel in glucose and extracellular calcium evoked rat pancreatic islets assessed as reduced 45Calcium outflow at 50 uM in presence of extracellular potassium ion; parameters: scale not given: the % may be the effect or the level left
# Summary of the method: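 Prelabeled, perifused rat pancreatic islets exposed throughout to 2.8 mM glucose and extracellular Ca2+. Extracellular K+ raised suddenly from 5 to 50 mM, with or without 50 μM drug in the basal medium. Read-out is the magnitude of the increase in 45Ca outflow, in %/min.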
# [18] = species on record: Rattus norvegicus; assay: Activation of ATP-sensitive potassium channel in glucose and extracellular calcium evoked rat pancreatic islets assessed as increase in 86Rb outflow measured per min at 10 uM; summary of the method: as §5
# [19] = Dissociation constant, pKa of the compound; assay type: physicochemical
# Summary of the method: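 pKa determined by UV spectrophotometry at 25 °C. Spectra recorded in aqueous buffers from pH 5 to 12.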
# [20] = Myorelaxant effect in Wistar rat uterus smooth muscle assessed as inhibition of contractions induced by continuous superfusion of oxytocin in presence of 10 uM ATP-sensitive potassium channel blocker glibenclamide; assay type: functional; summary of the method: as §2
# [21] = Myorelaxant effect in Wistar rat uterus smooth muscle assessed as inhibition of contractions induced by continuous superfusion of oxytocin in presence of 1 uM ATP-sensitive potassium channel blocker glibenclamide; assay type: functional; summary of the method: as §2
# [22] = species on record: Rattus norvegicus; assay: Activation of ATP-sensitive potassium channel in rat aorta rings assessed as increased 86Rb outflow at 100 uM in absence of ATP-sensitive potassium channel blocker glibenclamide; assay type: tissue-based
# Summary of the method: (§6)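 Prelabeled rat aortic rings perifused throughout with or without 10 μM glibenclamide. Drug applied at 100 μM. Read-out is 86Rb outflow. Four to five individual experiments.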
# [23] = species on record: Rattus norvegicus; assay: Activation of ATP-sensitive potassium channel in rat aorta rings assessed as increased 86Rb outflow at 100 uM in presence of 10 uM ATP-sensitive potassium channel blocker glibenclamide; assay type: tissue-based; summary of the method: as §6
# [24] = Inhibition of glucose induced insulin secretion from rat Pancreatic islet assessed as percentage of residual insulin release at 1 uM; assay type: functional; summary of the method: as §1
# [25] = Inhibition of glucose induced insulin secretion from rat Pancreatic islet assessed as percentage of residual insulin release at 0.1 uM; assay type: functional
# Summary of the method: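 Isolated rat pancreatic islets incubated with test drug in the presence of 16.7 mM glucose. Insulin release was measured and expressed as percentage of residual insulin release, given as mean ± SEM with number of determinations (n).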
compound,measurement,setting,value
CC(C)SC1=NS(=O)(=O)c2cc(F)ccc2N1,Activity,[1],88.7%
same,Activity,[2],55.1%
CC(C)SC1=NS(=O)(=O)c2ccc(Cl)cc2N1,Activity,[1],80.2%
same,Activity,[2],44%
CC1=Nc2ccc(Cl)cc2S(=O)(=O)N1 [DIAZOXIDE],EC50,[3],> 30 µM
same,Activity,[4],76.3%
same,Activity,[5],67.7%
same,IC50,[6],18.4 µM
same,Activity,[7],93.8%
CC(C)OC1=NS(=O)(=O)c2ccccc2N1,Activity,[1],90.4%
CC(C)OC1=NS(=O)(=O)c2cc(Br)ccc2N1,Activity,[1],62.5%
O=S1(=O)N=C(SCc2ccccc2)Nc2ccc(Cl)cc21,EC50,[8],5.4 µM
same,EC50,[3],11.7 µM
Cc1ccc2c(c1)S(=O)(=O)N=C(SC(C)C)N2,Activity,[1],77%
CC(C)SC1=NS(=O)(=O)c2cc(Cl)c(Cl)cc2N1,Activity,[1],70%
same,Activity,[2],12.9%
CC(C)[S+]([O-])C1=NS(=O)(=O)c2cc(Cl)ccc2N1 (stereo not given),Activity,[1],92.3%
same,Activity,[2],89.8%
CC(C)OC1=NS(=O)(=O)c2cc(Cl)ccc2N1,Activity,[1],77.3%
same,Activity,[9],Active
same,EC50,[8],22.7 µM
same,Activity,[10],inactive
same,Activity,[11],1.32%
same,Activity,[4],85.8%
same,Activity,[12],Dose-dependent effect
same,Activity,[5],68.7%
same,IC50,[6],19.1 µM
same,Activity,[2],17.5%
same,Activity,[7],88%
same,Activity,[13],tde
same,Activity,[14],inactive
same,Activity,[15],inactive
same,Activity,[16],Active
same,Activity,[17],1.12%
same,Activity,[18],0.23%
same,pKa,[19],8
CC(SC1=NS(=O)(=O)c2cc(Cl)ccc2N1)c1ccccc1 (racemic),EC50,[8],5.4 µM
same,EC50,[3],4.4 µM
same,EC50,[20],24.2 µM
same,EC50,[21],6.8 µM
CC(C)NC1=NS(=O)(=O)c2cc(F)ccc2N1,Activity,[1],3.7%
same,Activity,[2],3.3%
COc1ccc2c(c1)S(=O)(=O)NC(NC(C)C)=N2,Activity,[1],8.5%
same,Activity,[2],4.4%
same,Activity,[13],tde
same,Activity,[15],inactive
same,Activity,[16],Active
CC(C)CC1=NS(=O)(=O)c2cc(F)ccc2N1,Activity,[1],75.3%
CC(C)SC1=NS(=O)(=O)c2cc(Cl)ccc2N1,Activity,[1],104%
same,EC50,[8],23 µM
same,EC50,[3],> 30 µM
same,Activity,[4],54.7%
same,Activity,[5],2.3%
same,IC50,[6],50 µM
same,Activity,[2],51.3%
same,Activity,[7],98.8%
same,pKa,[19],7.01
Cc1ccc2c(c1)S(=O)(=O)N=C(OC(C)C)N2,Activity,[1],79.5%
CC(C)CC1=NS(=O)(=O)c2ccccc2N1,Activity,[1],85.2%
CC(C)CC1=NS(=O)(=O)c2cc(Cl)ccc2N1,Activity,[1],43.2%
same,EC50,[8],5.8 µM
same,Activity,[4],64.7%
same,Activity,[5],55%
same,IC50,[6],5.8 µM
same,Activity,[2],21%
same,Activity,[7],73.9%
same,Activity,[22],Active
same,Activity,[23],inactive
same,pKa,[19],8.52
CC(N/C(=N\C#N)Nc1ccncc1)C(C)(C)C (racemic) [PINACIDIL ANHYDROUS],EC50,[8],0.62 µM
same,EC50,[3],1.3 µM
same,Activity,[4],42.7%
same,Activity,[5],38.1%
same,IC50,[6],202 µM
same,Activity,[7],44.9%
same,EC50,[20],28.3 µM
same,EC50,[21],8.1 µM
CC(C)NC1=NS(=O)(=O)c2cc(Cl)ccc2N1,Activity,[4],95%
same,Activity,[5],75.6%
same,IC50,[6],0.55 µM
same,Activity,[7],94.4%
COc1ccc2c(c1)S(=O)(=O)N=C(OC(C)C)N2,Activity,[1],80.8%
CC(C)NC1=NS(=O)(=O)c2ccccc2N1,Activity,[1],34.9%
same,Activity,[24],73.7%
CC(C)CC1=NS(=O)(=O)c2cc(Br)ccc2N1,Activity,[1],61.8%
same,Activity,[24],85.8%
CC(C)OC1=NS(=O)(=O)c2cc(F)ccc2N1,Activity,[1],87.5%
same,Activity,[2],44.1%
Cc1ccc2c(c1)S(=O)(=O)N=C(NC(C)C)N2,Activity,[1],8.5%
same,Activity,[24],71.3%
same,Activity,[2],3.5%
CC(C)SC1=NS(=O)(=O)c2ccc(Br)cc2N1,Activity,[1],87%
same,Activity,[2],33.8%
CC(C)SC1=NS(=O)(=O)c2ccccc2N1,Activity,[1],93.9%
CC(C)SC1=NS(=O)(=O)c2cc(Br)ccc2N1,Activity,[1],90.3%
same,Activity,[2],47.3%
CC(C)NC1=NS(=O)(=O)c2ccc(Cl)cc2N1,Activity,[1],7.5%
same,Activity,[25],76.7%
same,Activity,[2],6.4%
CC(C)NC1=NS(=O)(=O)c2cc(Br)ccc2N1,Activity,[1],8.1%
same,Activity,[25],91%
same,Activity,[2],6.7%
CC(C)CSC1=NS(=O)(=O)c2cc(Cl)ccc2N1,EC50,[8],6.2 µM
same,EC50,[3],13.5 µM
CC(C)OC1=NS(=O)(=O)c2cc(Cl)c(Cl)cc2N1,Activity,[1],73.7%
